# From ChEMBL document CHEMBL4513216, “Probing the Open Global Health Chemical Diversity Library for Multistage-Active Starting Points for Next-Generation Antimalarials” (ACS Infect Dis, 2020)
# Assay: Toxicity liver stage against HepG2, at 10uM
# Type: cell-based
# Parameters: test concentration 10 uM, cell line HepG2-A16-CD81EGFP
# Conditions: human, HepG2-A16-CD81EGFP cells; read-out: INHIBITION
# Summary of the method: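 Uninfected HepG2-A16-CD81EGFP cells, 3 × 10^3 per well, 1536-well, plated on prespotted compound at 10 μM final, parasite-free screening media added to match infected plates; puromycin 10 μM positive, DMSO 0.5% negative; run in parallel with 48 h PbLuc assay at 37 °C, 5% CO2; viability by CellTiter-Glo luminescence, normalized to controls.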
row,SMILES,cytotoxicity at 10 µM [%]
1,COc1ccccc1Oc1ncccc1CNC(=O)C(C)N1CCCC1 (stereo not drawn),-5.39
2,COc1ccc(S(=O)(=O)N[C@H]2CN(C(C)=O)C[C@@H]2C(C)C)cc1F,-0.277
3,COCCCNC(=O)c1c(C)noc1C(C)C,-28.2
4,CN(C)CCN(Cc1ccc(Cl)cc1)C(=O)c1ccncc1,7.99
5,COc1ccc(-c2nnsc2C(=O)N2CCSCC2)cc1,-1.17
6,Cc1nc(CN2CCCC2C(=O)OCc2ccccc2)oc1C (stereo not drawn),-1.86
7,CCc1noc(C)c1C(=O)NCc1cc[nH]n1,3.44
8,Cc1ncc(C(=O)N2CC[C@@]3(O)CCN(C(=O)N(C)C)C[C@H]3C2)cn1,-46.3
9,O=C(Cc1nc(-c2ccncc2)n[nH]1)N1CCOCC1,-0.749
10,c1ccc(C2CCCN2C2CCSCC2)nc1 (stereo not drawn),9.03
11,O=C(NCc1nc2ccccc2[nH]1)c1cnn2c1OCCC2,0.0962
12,CCNc1ncc(C(=O)NC2CCOCC2)cn1,4.37
13,O=C(c1ccno1)N1CCC2(CC1)C(=O)Nc1ccccc12,-134
14,Cc1oncc1S(=O)(=O)N1CCCC(C)(Cc2ccc3c(c2)OCO3)C1 (stereo not drawn),1.3
15,CC(C)(C)n1cc(C(=O)N2CCN(Cc3ccncc3)CC2)cn1,-12.8
16,COCCN1CCC(CN(CC2CCCO2)C(=O)CNC(C)=O)CC1 (stereo not drawn),1.48
17,Cc1cnn(CC2CCCCN2C(=O)c2csc(C)n2)c1 (stereo not drawn),-1.16
18,Cc1cccc(C(=O)N2CCN(c3ccc(-n4cccc4)nn3)CC2)c1,67.1
19,COc1cccc2c1OCC(CNC(=O)COCC(F)(F)C(F)F)C2 (stereo not drawn),-134
20,CSCCC(=O)N1CCCC1c1nnc2n1CCCCC2 (stereo not drawn),-5.79
21,CN(C)c1nc(NCc2ccccc2Cn2cccn2)ncc1F,54.4
22,COc1cccc([C@@H]2CCN(Cc3c[nH]c(C)n3)C[C@H]2O)c1,-2.89
23,COCC(C)N1CCc2onc(-c3ccc(C(F)(F)F)cc3)c2C1 (stereo not drawn),-6.45

row,SMILES,cytotoxicity at 10 µM [%]
1,COc1ccc(O[C@H]2COCCN(C(=O)c3ccno3)C2)cc1,-2.41
2,CS(=O)(=O)c1cn[nH]c1C1CCCCN1C(=O)c1cnccn1 (stereo not drawn),-2.13
3,Cc1cccc(CCC(=O)N2CCOCC2c2c(C)n[nH]c2C)c1 (stereo not drawn),-13.3
4,CC(=O)NC(CC(=O)Nc1nc(C)c(C)s1)c1ccccc1 (stereo not drawn),3.78
5,COc1ncccc1CNC(=O)c1cc(C)on1,-20.2
6,CN1CCCN(C(=O)c2cnc(Cc3c(Cl)cccc3Cl)nc2O)CC1,-0.862
7,O=C(c1ccccn1)N1CCC2(CCCN(c3nncs3)C2)C1 (stereo not drawn),-111
8,NC(=O)C1CCN(c2ncccc2C(=O)N2CCc3ccccc32)C1 (stereo not drawn),-5.78
9,O=C(NCc1ccc2c(c1)OCO2)Nc1cccnc1N1CCCC1,-13.4
10,Cc1noc(CCCC(=O)NC(C)c2cn(-c3ccccc3)nn2)n1 (stereo not drawn),-8.18
11,Cn1ccnc1-c1cn(CCCc2nnc(N)s2)nn1,10
12,CN(C(=O)c1ccc2c(c1)nc(N1CC[C@H](O)C1)n2C)C1CCSCC1,-13
13,Cc1ccc(CS(=O)(=O)N2Cc3c(CN(C)C)nn(C)c3C2)cc1,-98.2
14,CC(C)c1cc(C2CCCN2C(=O)CN2C(=O)CCNC2=O)no1 (stereo not drawn),18.8
15,Cc1occc1C(=O)N1CCCC2(CCN(c3ccccc3)C2=O)C1 (stereo not drawn),-5.5
16,CCc1c(C)nc(N)nc1N1CCCC(c2nc(CCOC)no2)C1 (stereo not drawn),31.5
17,O=C1NCCCC12CCN(S(=O)(=O)N1CCOCC1)C2 (stereo not drawn),-1.16
18,COCC1CN(C(=O)Cc2cccs2)Cc2nnn(CC3CC3)c21 (stereo not drawn),5.98
19,O=c1cc(CN2CC[C@@H]3CC[C@H](C2)N3)c2cccc3c2n1CCC3,9.64
20,Cc1nc(CN(CCS(C)(=O)=O)C(C)C)cs1,-44.2
21,c1cnc(N2CC[C@@H]3CN(Cc4ccncc4)CCO[C@@H]3C2)nc1,5.53
22,CCCc1cc(CNC2CCN(c3nc4ccccc4s3)CC2)on1,-4.34
23,OCc1cc(C2CCCN2c2ncccn2)n[nH]1 (stereo not drawn),8.32

row,SMILES,cytotoxicity at 10 µM [%]
1,O=C1CC(c2ccccc2)c2snc(C(=O)O)c2N1 (stereo not drawn),-5.02
2,CC(c1ccncc1)N(C)C(=O)NCCOc1ccc(C#N)cc1 (stereo not drawn),-15.5
3,Cc1nc(C)n(CC2CCCCN2Cc2cscn2)n1 (stereo not drawn),-5.26
4,CNC(=O)C1CCN(c2nccc(CCC(F)(F)F)n2)C1 (stereo not drawn),-11.4
5,CCNC(=O)CCC(=O)Nc1nc(C)c(Cc2ccc(F)cc2)s1,6.68
6,O=C(NCc1cccnc1)N1CCc2ncnc(NC3CC3)c2CC1,-107
7,Cc1ccc(NCc2cn3c(n2)CN(Cc2ccoc2)CC3)nn1,9.43
8,CN(C)Cc1cc(=O)n2c(n1)CN(C(=O)Cc1ccsc1)CCC2,-4.43
9,CSC1(CNC(=O)c2ccn(-c3ccccc3F)n2)CCOCC1,0.243
10,COc1ccnc(CNc2nc(C)nc3ccsc23)c1,40.5
11,O=C(NCCNC(=O)c1scnc1Cl)c1ccccc1,8.45
12,CCn1nc(C)c2c1cnn2CCNS(=O)(=O)c1ccccc1,6.28
13,N#Cc1nccnc1NCCC1CCN(CC(F)(F)F)CC1,1.6
14,Cc1noc(C)c1C(=O)N1CCC2(CC1)c1nc[nH]c1CCN2C,7.9
15,Cc1nn(C)c2c(N3CCSCC3)nc(C3CC3)nc12,7.29
16,O=C(CCc1cscn1)NS(=O)(=O)c1ccc2ccccc2c1,-13.1
17,COc1cc(Oc2ccc(C(F)(F)F)cn2)ccc1CN1CCCC1,51.5
18,COc1nn(C)c2c1CCCN(C(=O)c1ccc(C)c(F)c1)C2,8.21
19,Cc1ncsc1CN1CC[C@H]2OCC[C@@]2(C(=O)NCC2CC2)C1,2.4
20,Cc1cc(C)c2c(N(C)CC3COCCO3)ncnc2n1 (stereo not drawn),-133
21,Cc1cccc(NC(=O)[C@@H]2CCCN2CC(=O)N2CCCCCC2)n1,20.3
22,O=C1CCOC[C@]2(CN(Cc3ccccc3)C[C@H]2c2cccc(F)c2)N1,-0.0186
23,c1ccc(Cn2cc3c(n2)C(CNCc2ccco2)OCC3)nc1 (stereo not drawn),-7.85

row,SMILES,cytotoxicity at 10 µM [%]
1,COc1cccc(CC2CCCN2CCCO)c1 (stereo not drawn),-37.5
2,NC(=O)CN1CC2(CCC1=O)CCN(C(=O)c1ccccc1F)CC2,23.5
3,O=C(NCc1ccccn1)NCC(c1ccco1)N1CCCC1 (stereo not drawn),-2.56
4,CN(Cc1cnn(-c2ccccc2)n1)C1CCCN(c2cccnn2)C1 (stereo not drawn),-9.83
5,CNc1cnc(CC2COCCN(Cc3cccc(C)n3)C2)cn1 (stereo not drawn),8
6,Cc1ccc(C(=O)N2CCC(Oc3ccccc3)CC2)c(=O)[nH]1,-1.01
7,CC(NC(=O)N(C)Cc1cnn(C)c1)c1nncn1C (stereo not drawn),-3.03
8,O=C(NCCn1ccnc1)c1ccn(-c2ccccc2F)n1,0.533
9,COCCN1CCN(CCCS(=O)(=O)c2ccccc2)CC1C (stereo not drawn),-9.31
10,CNC(=O)CCc1cc(C2CCN(c3cnccn3)CC2)nc(C)n1,-4.65
11,CC(C)(C)c1nnc(CN2CCN(C(=O)N3CCCCC3)CC2)o1,2.44
12,CC(O)CN1CCc2onc(C(c3ccccc3)c3ccccc3)c2C1 (stereo not drawn),-1.49
13,Cn1nnn(-c2ccc(NS(=O)(=O)c3ccc(F)c(Cl)c3)cc2)c1=O,-4.57
14,CSc1ccc(CN(C(=O)c2cc(=O)[nH]c(=O)[nH]2)C2CC2)cc1,-44.8
15,O=C(O)Cc1cn2cc(C(F)(F)F)ccc2n1,11.4
16,Cc1cc(C(=O)NC2CC(=O)N(C(C)C)C2=O)c(C)n1C(C)C (stereo not drawn),-9.13
17,CC(CC#N)N(C)Cc1ccccc1F (stereo not drawn),10.4
18,Cc1ncc(S(=O)(=O)Nc2ccnn2C2CCCCC2)[nH]1,-6.82
19,c1ccc(COC[C@@H]2CCC[C@@]23CNCCO3)nc1,-105
20,CN1CCN(c2cc(N3CCCC3CO)ncn2)Cc2ccccc21 (stereo not drawn),-5.22
21,O=C(c1cccnc1-c1ccc2c(c1)OCCO2)N1CCCC1,3.82
22,CS(=O)(=O)Cc1nc(CN2CC=C(c3ccccc3)CC2)cs1,5.27
23,Cc1noc(C)c1CN(C)C(=O)C1(N)CCCCC1,6.67

row,SMILES,cytotoxicity at 10 µM [%]
1,Cc1cnn(CC2CCCN2C(=O)c2cc3ccccc3c(=O)[nH]2)c1 (stereo not drawn),-4.77
2,CN(CC1COCCO1)c1ncnc2cc(F)ccc12 (stereo not drawn),0.613
3,O=c1ccncn1Cc1csc(C2CC2)n1,-0.572
4,Cc1cccc(C(=O)NCc2ccc(N3CCCCC3)nc2)n1,4.26
5,COc1ccccc1C(=O)NCCCN1CCCC1C(=O)N(C)C (stereo not drawn),-2.94
6,COCc1cnc2n1CCN(C(=O)c1ocnc1C)C2C (stereo not drawn),-1.91
7,CCc1cnc2c(c1Nc1cccc(OC)c1)c(=O)n(C)c(=O)n2C,12.6
8,CC(C)n1ccnc1C1CCN(Cc2ccc(Cl)s2)CC1,-7.09
9,OCC(CO)N1CCC(c2nccnc2Nc2cnccn2)CC1,-10.5
10,CS(=O)(=O)Cc1nc(CN2CCC(C(F)(F)F)CC2)cs1,-10.9
11,N#Cc1ccc(CN2C[C@@H]3OCC(=O)N(CC(N)=O)[C@@H]3C2)cc1,-1.51
12,CC(=O)NC1CCCN(C(=O)Nc2cnc3c(cnn3C(C)C)c2)C1 (stereo not drawn),-4.67
13,Cn1cc(-c2nnn3c2COC(CNCc2cccnc2)C3)cn1 (stereo not drawn),0.824
14,O=C(CC1CC1)N1CCn2cc(Cn3cccn3)nc2C1,-78.5
15,Cc1ccc(C(=O)NCC(C)Cn2cccn2)c(=O)[nH]1 (stereo not drawn),3.14
16,Nc1nccnc1C1CN(Cc2ccc(OCC(=O)O)cc2)CCO1 (stereo not drawn),-2.11
17,COc1ccc2c(c1)OCC(Cc1ccnc(N)n1)C2 (stereo not drawn),-0.651
18,COc1cccc(CN(C)C(C)c2nccs2)c1OCCn1ccnc1 (stereo not drawn),-0.21
19,Clc1cncc(N2CCN(Cc3ccon3)CC2)n1,6.94
20,CCCS(=O)(=O)N1CCC2(CCCC(=O)N2C)CC1,3.29
21,CC(C)OC[C@H]1CCC[C@]12CN(S(=O)(=O)c1cccs1)CCO2,-1.52
